From ChEMBL document CHEMBL1131013, “Synthesis and evaluation of analogues of the partial agonist 6-(propyloxy)-4-(methoxymethyl)-beta-carboline-3-carboxylic acid ethyl ester (6-PBC) and the full agonist 6-(benzyloxy)-4-(methoxymethyl)-beta-carboline-3-carboxylic acid ethyl ester (Zk 93423) at wild type and recombinant GABAA receptors” (J Med Chem, 1998)

Molecular target: T1, GABA-A receptor; alpha-5/beta-3/gamma-2 (Homo sapiens, UniProt P18507+P28472+P31644)
T1 sequence (P18507 whole entry): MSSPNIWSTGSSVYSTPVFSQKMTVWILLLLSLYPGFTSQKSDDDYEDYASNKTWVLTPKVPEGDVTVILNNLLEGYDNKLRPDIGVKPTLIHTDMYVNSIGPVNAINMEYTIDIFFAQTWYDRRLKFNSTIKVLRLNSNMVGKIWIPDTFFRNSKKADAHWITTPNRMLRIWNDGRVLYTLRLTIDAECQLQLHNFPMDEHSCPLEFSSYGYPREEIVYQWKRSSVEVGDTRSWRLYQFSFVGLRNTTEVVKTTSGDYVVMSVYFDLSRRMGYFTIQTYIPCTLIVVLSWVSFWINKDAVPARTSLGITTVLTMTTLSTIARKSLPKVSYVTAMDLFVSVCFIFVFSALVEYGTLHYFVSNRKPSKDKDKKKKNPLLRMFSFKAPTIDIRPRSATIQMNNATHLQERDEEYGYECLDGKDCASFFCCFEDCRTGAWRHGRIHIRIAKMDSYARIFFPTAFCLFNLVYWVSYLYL
T1 sequence (P28472 whole entry): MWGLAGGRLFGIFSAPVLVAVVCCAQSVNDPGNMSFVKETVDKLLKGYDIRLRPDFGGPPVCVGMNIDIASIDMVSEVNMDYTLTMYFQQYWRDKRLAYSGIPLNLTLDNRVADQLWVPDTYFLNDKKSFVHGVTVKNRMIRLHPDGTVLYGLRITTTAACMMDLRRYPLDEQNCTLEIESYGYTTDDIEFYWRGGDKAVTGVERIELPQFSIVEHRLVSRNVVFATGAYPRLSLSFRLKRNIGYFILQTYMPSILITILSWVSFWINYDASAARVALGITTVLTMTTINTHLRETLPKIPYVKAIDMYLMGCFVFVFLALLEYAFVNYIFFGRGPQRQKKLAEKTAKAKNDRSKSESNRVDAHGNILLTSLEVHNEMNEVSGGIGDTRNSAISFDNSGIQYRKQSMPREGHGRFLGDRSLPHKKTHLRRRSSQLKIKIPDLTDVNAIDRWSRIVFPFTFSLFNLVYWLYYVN
T1 sequence (P31644 whole entry): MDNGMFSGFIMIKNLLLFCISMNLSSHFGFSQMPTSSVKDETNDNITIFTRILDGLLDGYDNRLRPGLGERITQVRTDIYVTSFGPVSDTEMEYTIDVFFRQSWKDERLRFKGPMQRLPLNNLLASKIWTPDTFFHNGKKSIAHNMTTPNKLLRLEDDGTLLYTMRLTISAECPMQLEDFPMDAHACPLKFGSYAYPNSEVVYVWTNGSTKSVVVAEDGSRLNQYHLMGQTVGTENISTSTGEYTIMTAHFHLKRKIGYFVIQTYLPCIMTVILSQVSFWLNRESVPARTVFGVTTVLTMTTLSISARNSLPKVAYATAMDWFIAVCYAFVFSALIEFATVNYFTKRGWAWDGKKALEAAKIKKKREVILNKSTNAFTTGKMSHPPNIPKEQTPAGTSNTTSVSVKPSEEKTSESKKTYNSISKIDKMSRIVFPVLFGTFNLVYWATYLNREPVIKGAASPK
Assay: Binding affinity measured using LtK- cell membranes expressing Gamma-aminobutyric acid A receptor alpha-5-beta-3-gamma-2

Structure (SMILES) | Ki
CCOc1[nH]cc2nc3cc(OC)c(OC)cc3c-2c1CC | > 300 nM
COCc1c(C(=O)OC(C)C)ncc2[nH]c3ccc(OCc4ccccc4)cc3c12 [ABECARNIL] | 6 nM
CCCCCCCCOc1ccc2c(c1)c1c(COC)c(C(=O)OCC)ncc1n2C | > 3000 nM
CCCOc1ccc2[nH]c3cnc(N)c(COC)c3c2c1 | 380 nM
CCOC(=O)c1[nH]cc2nc3cc(OC)c(OC)cc3c-2c1CC | 3.3 nM
CCOC(=O)c1ncc2c(c1CC)c1ccccc1n2C | > 1000 nM
CCCOc1cc2c(cn1)[nH]c1ccccc12 | 591 nM
CC(C)Oc1cc2c(cn1)[nH]c1ccccc12 | > 10000 nM

Molecular target: GABA-A receptor; anion channel
Assay: Displacement of [3H]flunitrazepam from GABA-A Benzodiazepine receptor of rat brain cortical membranes
Format: cell membranes, Membrane
In short: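 Rat cerebral cortex homogenized in 50 mM Tris-citrate, pH 7.4, and washed by centrifugation (20000g). […] Nonspecific binding with 10 μM Ro15-1788. Ended by vacuum filtration. IC50 estimated from at least six inhibitor concentrations; mean ± SEM of at least three determinations.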

Structure (SMILES) | IC50
CCCCCCCCOc1ccc2c(c1)c1c(COC)c(C(=O)OCC)ncc1n2C | > 1000 nM
CCCOc1ccc2[nH]c3cnc(N)c(COC)c3c2c1 | 697 nM

Molecular target: T2, GABA-A receptor; alpha-1/beta-3/gamma-2 (Homo sapiens, UniProt P14867+P18507+P28472)
T2 sequence (P14867 whole entry): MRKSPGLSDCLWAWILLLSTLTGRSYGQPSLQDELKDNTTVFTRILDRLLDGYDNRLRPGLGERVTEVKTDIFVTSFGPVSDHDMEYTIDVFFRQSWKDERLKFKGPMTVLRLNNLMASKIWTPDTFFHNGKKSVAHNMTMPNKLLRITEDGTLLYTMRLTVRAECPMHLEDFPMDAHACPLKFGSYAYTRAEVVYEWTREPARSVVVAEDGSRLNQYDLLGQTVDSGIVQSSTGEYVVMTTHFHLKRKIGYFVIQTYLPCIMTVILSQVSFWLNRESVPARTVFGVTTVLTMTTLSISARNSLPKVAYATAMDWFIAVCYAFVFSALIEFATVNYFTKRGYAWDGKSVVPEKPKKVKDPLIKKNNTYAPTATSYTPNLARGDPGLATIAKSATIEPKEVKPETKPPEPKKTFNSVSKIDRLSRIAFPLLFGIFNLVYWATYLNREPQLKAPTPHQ
T2 sequence (P18507 whole entry): T1 sequence (P18507 whole entry)
T2 sequence (P28472 whole entry): T1 sequence (P28472 whole entry)
Assay: Binding affinity measured using LtK- cell membranes expressing GABA alpha-1-beta-3-gamma-2 receptor

Structure (SMILES) | Ki
CCOc1[nH]cc2nc3cc(OC)c(OC)cc3c-2c1CC | > 300 nM
COCc1c(C(=O)OC(C)C)ncc2[nH]c3ccc(OCc4ccccc4)cc3c12 [ABECARNIL] | 12.4 nM
CCCCCCCCOc1ccc2c(c1)c1c(COC)c(C(=O)OCC)ncc1n2C | > 3000 nM
CCCOc1ccc2[nH]c3cnc(N)c(COC)c3c2c1 | 45 nM
CCOC(=O)c1[nH]cc2nc3cc(OC)c(OC)cc3c-2c1CC | 6.2 nM
CCOC(=O)c1ncc2c(c1CC)c1ccccc1n2C | > 1000 nM
CCCOc1cc2c(cn1)[nH]c1ccccc12 | 5.3 nM
CC(C)Oc1cc2c(cn1)[nH]c1ccccc12 | 283 nM

Molecular target: GABA-A receptor; alpha-6/beta-3/gamma-2 (Homo sapiens, UniProt P18507+P28472+Q16445)
Assay: Binding affinity measured using LtK- cell membranes expressing Gamma-aminobutyric acid A receptor alpha-6-beta-3-gamma-2
In short: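 Ltk- cells expressing human α6β3γ2, scraped into PBS and resuspended in 10 mM KH2PO4/100 mM KCl pH 7.4. 1 h at 4 °C to equilibrium, filtration, scintillation counting.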

Sequence of GABA-A receptor; alpha-6/beta-3/gamma-2 (Q16445 whole entry, one chain of several): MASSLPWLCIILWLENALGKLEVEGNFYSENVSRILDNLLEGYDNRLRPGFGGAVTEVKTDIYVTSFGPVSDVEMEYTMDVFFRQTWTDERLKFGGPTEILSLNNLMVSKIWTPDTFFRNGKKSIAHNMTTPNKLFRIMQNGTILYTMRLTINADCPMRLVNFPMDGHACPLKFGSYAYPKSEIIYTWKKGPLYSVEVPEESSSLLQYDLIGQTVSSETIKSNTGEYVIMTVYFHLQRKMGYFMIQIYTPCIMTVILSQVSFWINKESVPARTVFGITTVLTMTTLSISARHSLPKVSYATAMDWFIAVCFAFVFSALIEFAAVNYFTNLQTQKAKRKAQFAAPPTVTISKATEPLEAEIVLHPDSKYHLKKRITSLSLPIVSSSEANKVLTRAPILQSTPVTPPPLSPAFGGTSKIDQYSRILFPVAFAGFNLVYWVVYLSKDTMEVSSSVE

Structure (SMILES) | Ki
CCOc1[nH]cc2nc3cc(OC)c(OC)cc3c-2c1CC | > 300 nM
COCc1c(C(=O)OC(C)C)ncc2[nH]c3ccc(OCc4ccccc4)cc3c12 [ABECARNIL] | > 10000 nM
CCCCCCCCOc1ccc2c(c1)c1c(COC)c(C(=O)OCC)ncc1n2C | > 3000 nM
CCCOc1ccc2[nH]c3cnc(N)c(COC)c3c2c1 | > 3000 nM
CCOC(=O)c1[nH]cc2nc3cc(OC)c(OC)cc3c-2c1CC | 74.9 nM
CCOC(=O)c1ncc2c(c1CC)c1ccccc1n2C | > 10000 nM
CCCOc1cc2c(cn1)[nH]c1ccccc12 | > 1000 nM
CC(C)Oc1cc2c(cn1)[nH]c1ccccc12 | > 10000 nM

Molecular target: T3, GABA-A receptor; alpha-2/beta-3/gamma-2 (Homo sapiens, UniProt P18507+P28472+P47869)
T3 sequence (P18507 whole entry): T1 sequence (P18507 whole entry)
T3 sequence (P28472 whole entry): T1 sequence (P28472 whole entry)
T3 sequence (P47869 whole entry): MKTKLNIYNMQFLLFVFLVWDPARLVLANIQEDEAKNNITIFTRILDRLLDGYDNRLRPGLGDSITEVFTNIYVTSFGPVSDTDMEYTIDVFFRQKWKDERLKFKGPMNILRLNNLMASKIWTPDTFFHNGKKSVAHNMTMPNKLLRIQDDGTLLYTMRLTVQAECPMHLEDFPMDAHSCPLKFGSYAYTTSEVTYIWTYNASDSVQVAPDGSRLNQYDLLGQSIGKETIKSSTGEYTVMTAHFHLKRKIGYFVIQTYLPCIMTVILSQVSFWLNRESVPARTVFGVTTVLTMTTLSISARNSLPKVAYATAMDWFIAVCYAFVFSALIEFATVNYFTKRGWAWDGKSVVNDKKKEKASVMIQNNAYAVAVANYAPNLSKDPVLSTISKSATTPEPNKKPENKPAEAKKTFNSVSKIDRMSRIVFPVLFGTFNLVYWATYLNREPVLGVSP
Assay: Binding affinity measured using LtK- cell membranes expressing GABA alpha-2-beta-3-gamma-2 receptor

Structure (SMILES) | Ki
CCOc1[nH]cc2nc3cc(OC)c(OC)cc3c-2c1CC | > 300 nM
COCc1c(C(=O)OC(C)C)ncc2[nH]c3ccc(OCc4ccccc4)cc3c12 [ABECARNIL] | 15.3 nM
CCCCCCCCOc1ccc2c(c1)c1c(COC)c(C(=O)OCC)ncc1n2C | > 3000 nM
CCCOc1ccc2[nH]c3cnc(N)c(COC)c3c2c1 | 540 nM
CCOC(=O)c1[nH]cc2nc3cc(OC)c(OC)cc3c-2c1CC | 18.7 nM
CCOC(=O)c1ncc2c(c1CC)c1ccccc1n2C | > 1000 nM
CCCOc1cc2c(cn1)[nH]c1ccccc12 | 52.3 nM
CC(C)Oc1cc2c(cn1)[nH]c1ccccc12 | > 3000 nM

Molecular target: T4, GABA-A receptor; alpha-3/beta-3/gamma-2 (Homo sapiens, UniProt P18507+P28472+P34903)
T4 sequence (P18507 whole entry): T1 sequence (P18507 whole entry)
T4 sequence (P28472 whole entry): T1 sequence (P28472 whole entry)
T4 sequence (P34903 whole entry): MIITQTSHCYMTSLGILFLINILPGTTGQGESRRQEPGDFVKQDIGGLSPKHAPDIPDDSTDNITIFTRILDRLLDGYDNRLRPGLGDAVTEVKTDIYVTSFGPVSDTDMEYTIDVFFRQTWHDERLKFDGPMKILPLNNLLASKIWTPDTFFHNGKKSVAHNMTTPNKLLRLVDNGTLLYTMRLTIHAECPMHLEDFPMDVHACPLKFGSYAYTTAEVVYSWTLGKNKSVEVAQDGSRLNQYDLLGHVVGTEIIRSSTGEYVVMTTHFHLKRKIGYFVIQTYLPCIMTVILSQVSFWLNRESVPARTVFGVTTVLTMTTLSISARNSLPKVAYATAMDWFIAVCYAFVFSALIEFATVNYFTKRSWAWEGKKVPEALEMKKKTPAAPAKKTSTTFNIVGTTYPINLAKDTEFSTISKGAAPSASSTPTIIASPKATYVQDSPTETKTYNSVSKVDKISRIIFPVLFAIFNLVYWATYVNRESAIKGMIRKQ
Assay: Binding affinity measured using LtK- cell membranes expressing GABA alpha-3-beta-3-gamma-2 receptor

Structure (SMILES) | Ki
CCOc1[nH]cc2nc3cc(OC)c(OC)cc3c-2c1CC | > 300 nM
COCc1c(C(=O)OC(C)C)ncc2[nH]c3ccc(OCc4ccccc4)cc3c12 [ABECARNIL] | 7.5 nM
CCCCCCCCOc1ccc2c(c1)c1c(COC)c(C(=O)OCC)ncc1n2C | > 3000 nM
CCCOc1ccc2[nH]c3cnc(N)c(COC)c3c2c1 | 700 nM
CCOC(=O)c1[nH]cc2nc3cc(OC)c(OC)cc3c-2c1CC | 4 nM
CCOC(=O)c1ncc2c(c1CC)c1ccccc1n2C | > 1000 nM
CCCOc1cc2c(cn1)[nH]c1ccccc12 | 68.8 nM
CC(C)Oc1cc2c(cn1)[nH]c1ccccc12 | > 3000 nM
